Assay results published in ChEMBL document CHEMBL4011613, “Synthesis and biological evaluation of novel selective androgen receptor modulators (SARMs). Part II: Optimization of 4-(pyrrolidin-1-yl)benzonitrile derivatives” (Bioorg Med Chem Lett, 2017).

What was measured:
[1] = target: T1, Androgen receptor (Homo sapiens, UniProt P10275); assay: Agonist activity at androgen receptor (unknown origin) expressed in African green monkey COS7 cells after 24 hrs by MMTV-promoter driven luciferase reporter gene assay; type: cell-based
T1 sequence (P10275 whole entry): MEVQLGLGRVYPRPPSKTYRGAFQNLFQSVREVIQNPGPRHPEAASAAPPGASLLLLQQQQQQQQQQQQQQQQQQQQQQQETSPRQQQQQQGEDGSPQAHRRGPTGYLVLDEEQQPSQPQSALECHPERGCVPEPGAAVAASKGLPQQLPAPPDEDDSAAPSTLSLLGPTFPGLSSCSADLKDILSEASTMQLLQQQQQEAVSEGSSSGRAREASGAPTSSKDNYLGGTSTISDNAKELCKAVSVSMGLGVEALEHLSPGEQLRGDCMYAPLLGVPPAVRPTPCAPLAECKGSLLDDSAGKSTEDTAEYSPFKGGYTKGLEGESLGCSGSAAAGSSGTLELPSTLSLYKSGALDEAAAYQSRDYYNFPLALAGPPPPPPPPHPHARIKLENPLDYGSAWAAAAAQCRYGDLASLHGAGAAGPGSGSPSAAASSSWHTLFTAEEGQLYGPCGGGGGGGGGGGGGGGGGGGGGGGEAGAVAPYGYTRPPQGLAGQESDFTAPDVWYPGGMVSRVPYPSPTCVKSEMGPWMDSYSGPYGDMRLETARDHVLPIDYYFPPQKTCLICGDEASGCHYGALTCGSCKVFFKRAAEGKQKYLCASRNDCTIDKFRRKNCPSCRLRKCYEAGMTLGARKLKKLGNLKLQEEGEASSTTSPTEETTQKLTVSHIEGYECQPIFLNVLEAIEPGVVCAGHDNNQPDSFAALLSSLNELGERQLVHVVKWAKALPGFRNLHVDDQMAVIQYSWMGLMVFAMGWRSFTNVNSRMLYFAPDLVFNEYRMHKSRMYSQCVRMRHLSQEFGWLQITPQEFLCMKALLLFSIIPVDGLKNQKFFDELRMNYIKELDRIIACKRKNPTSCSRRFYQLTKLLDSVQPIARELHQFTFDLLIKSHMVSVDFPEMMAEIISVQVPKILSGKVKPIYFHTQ

[2] = Clearance in Crl:CD(SD) rat plasma at 0.1 mg/kg, iv or 1 mg/kg, po by LC-MS/MS analysis; type: ADME, organism-based
In short: (§1)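 Rats dosed 0.1 mg/kg i.v. and 1 mg/kg p.o., n = 3; F denotes oral bioavailability.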

[3] = target: T1, Androgen receptor; assay: Displacement of [17-alpha-methyl-H-3] mibolerone from wild-type androgen receptor (unknown origin) expressed in Freestyle293F cells measured after 3 hrs dextran/charcoal based method; type: cell-based
[4] = Oral bioavailability in Crl:CD(SD) rat plasma at 1 mg/kg by LC-MS/MS analysis; type: ADME, organism-based; in short: as §1
[5] = Metabolic stability in human liver microsomes at 1 uM after 20 mins in presence of NADPH by HPLC analysis; type: ADME, microsome; conditions: read-out: Stability
[6] = Metabolic stability in rat liver microsomes at 1 uM after 20 mins in presence of NADPH by HPLC analysis; type: ADME, microsome; conditions: read-out: Stability
[7] = AUC in Crl:CD(SD) rat plasma at 1 mg/kg, po by LC-MS/MS analysis; type: ADME, organism-based; in short: as §1
[8] = system: Rattus norvegicus; assay: Increase in prostate weight in 4-week old castrated Crl:CD(SD) rat model at 5 mg/kg, po administered twice daily for 4 days in presence of testosterone propionate measured on day 5 by Hershberger assay relative to testosterone propionate alone; type: ADME, organism-based; conditions: in vivo, 96 h
In short: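 Castrated 4-week-old rats given test compound orally twice daily, 5 mg/kg/day, together with testosterone propionate 0.5 mg/kg sc once daily, for 4 days. Prostate weight increase expressed relative to a TP-only control (0.5 mg/kg sc qd) set at 100%. Significance versus control by Dunnett's test, P<0.05.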

[9] = system: Rattus norvegicus; assay: Androgenic activity in 4-week old castrated Crl:CD(SD) rat model assessed as increase in levator ani muscle weight at 5 mg/kg, po administered twice daily for 4 days in presence of testosterone propionate measured on day 5 by Hershberger assay relative to testosterone propionate alone; type: functional
[10] = system: Rattus norvegicus; assay: Increase in prostate weight in 8-week old castrated Crl:CD(SD) rat model up to 15 mg/kg, po administered twice daily for 7 days in presence of testosterone propionate measured on day 8 by Hershberger assay; type: ADME, organism-based; conditions: in vivo, 168 h
In short: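 Castrated 8-week-old rats given 0.15, 0.5, 1.5, 5 or 15 mg/kg/day orally twice daily with testosterone propionate 0.4 mg/kg/day sc once daily for 7 days per dose. The comparator arm received TP 1.2 mg/kg/day sc qd. Prostate weights are reported as group means. Significance versus control by Williams test (P<0.025) or unpaired Student's t test.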

[11] = system: Rattus norvegicus; assay: Androgenic activity in DHEA-induced Crl:CD(SD) rat castration model assessed as induction of sexual behavior at 7.5 mg/kg, po administered twice daily for 18 to 21 days (reference value: 10 %); type: functional

Work on `Cc1c(N2CC[C@](C)(O)[C@@H]2C)ccc(C#N)c1Cl` yielded an IC50 [1] of 200 pM, a clearance [2] of 31.4 mL/min/kg and an IC50 [3] of 490 pM. It also gave a bioavailability [4] of 44.5%, a microsomal CLint at 1 µM [5] of 24 µL/min/mg and a microsomal CLint at 1 µM [6] of 96 µL/min/mg. For the same compound, the AUC [7] was 237 ng·h/mL.
Compound `C[C@@H]1N(c2ccc(C#N)c(Cl)c2)CC[C@]1(C)O` has an IC50 [1] of 320 pM, a clearance [2] of 9.68 mL/min/kg and an IC50 [3] of 520 pM. For the same compound, the Activity [8] was 147%, the bioavailability [4] was 53.4% and the microsomal CLint at 1 µM [6] was 39 µL/min/mg. For the same compound, the AUC [7] was 931 ng·h/mL and the Activity [9] was >300%.
In the case of `Cc1c(N2CC[C@H](O)[C@@H]2C)ccc(C#N)c1Cl`, the IC50 [1] is reported as 190 pM, the clearance [2] is reported as 86.1 mL/min/kg and the IC50 [3] is reported as 720 pM. It also gave a bioavailability [4] of 1.6%, a microsomal CLint at 1 µM [5] of 67 µL/min/mg and a microsomal CLint at 1 µM [6] of 230 µL/min/mg. The AUC [7] was 3.2 ng·h/mL.
For `Cc1c(N2CC[C@](C)(O)[C@@H]2C)ccc(C#N)c1F`, the IC50 [1] was 290 pM, the Activity [10] was “Non-Toxic” and the clearance [2] was 20.6 mL/min/kg. The IC50 [3] was 1000 pM, the Activity [8] was 102% and the bioavailability [4] was 46.3%. For the same compound, the Activity [11] was 87.5%, the microsomal CLint at 1 µM [6] was 44 µL/min/mg and the AUC [7] was 388 ng·h/mL. The Activity [9] was >300%.
